From PubChem BioAssay
Apaf-1 inh: inhibitors of human Apaf-1 apoptosome | reconstituted apoptosome caspase-3 activity, DEVD-Rh110 fluorescence | O14727 | inhibition, % at 20 µM | 0.71% of 330,000 active; active = inhibition of at least 40% at 20 µM;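 also: plate controls were DMSO wells for no effect and DEVD-CHO caspase inhibitor wells for full effect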
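detection = Rh110 fluorescence intensity | test system = biochemical Apaf-1 apoptosome reconstitution | also added = cytochrome c and DEVD-Rh110 substrate | schedule = 30 min plus 50 min, RT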
SENP8 block-1: SENP8 protease inhibition; Q96LD8; purified SENP8, Z-RLRGG-aminoluciferin cleavage, luminescence; inhibition, % at 10 µM; 1.2% of 330,000 active; in the data active = inhibition above about 50%
SENP7 inh: inhibitors of human SENP7 protease; Q9BQF6; recombinant SENP7, Z-RLRGG-aminoluciferin luminescence, 40 min; inhibition, % at 5 µM; 1.5% of 330,000 active; AID 434973;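 active = inhibition above about 50% at the single test dose, limit read from the data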;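 also: plate controls were DMSO with enzyme for no effect and no enzyme buffer wells for full effect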
Target sequence (Q9BQF6 706-1050 limits assumed): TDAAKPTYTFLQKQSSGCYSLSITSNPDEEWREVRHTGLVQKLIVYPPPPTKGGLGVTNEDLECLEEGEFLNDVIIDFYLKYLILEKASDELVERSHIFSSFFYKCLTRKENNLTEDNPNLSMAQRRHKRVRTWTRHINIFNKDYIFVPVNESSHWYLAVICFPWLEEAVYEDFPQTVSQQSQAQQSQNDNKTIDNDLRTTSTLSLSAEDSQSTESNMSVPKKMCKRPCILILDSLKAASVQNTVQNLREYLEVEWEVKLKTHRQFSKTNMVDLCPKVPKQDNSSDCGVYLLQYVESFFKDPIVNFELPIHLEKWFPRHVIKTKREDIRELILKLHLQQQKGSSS
SENP8 block-2: inhibitors of human SENP8 protease | Q96LD8 | recombinant SENP8, Nedd8 substrate fluorescence | inhibition, % at 20 µM | 0.64% of 360,000 active | AID 602440; in the data active = inhibition mostly above about 40%, no sharp cut-off; inactive = mostly below about 27%
SENP6 inh: inhibitors of human SENP6 protease | Recombinant SENP6 catalytic domain, aminoluciferin luminescence | inhibition, % at 10 µM | 1.8% of 330,000 active | AID 2599;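 active = inhibition above about 50% at the single tested dose, limit read from the data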;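 also: plate controls were DMSO wells with enzyme for no effect and DMSO wells lacking enzyme for full effect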
SENP1 FRET inh: inhibitors of human SENP1 SUMO protease catalytic domain | inhibition, % at 10 µM | 0.21% of 360,000 active | recombinant SENP1 catalytic domain, CyPet-SUMO1-YPet FRET cleavage;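 active = inhibition at least 30% at 10 µM, raw YFP signal under a set limit, fluorescence ratio 0.5 to 1.5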;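 also: 0% = enzyme with DMSO and 100% = no enzyme wells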
Target sequence (Q9P0U3 419-644 limits assumed): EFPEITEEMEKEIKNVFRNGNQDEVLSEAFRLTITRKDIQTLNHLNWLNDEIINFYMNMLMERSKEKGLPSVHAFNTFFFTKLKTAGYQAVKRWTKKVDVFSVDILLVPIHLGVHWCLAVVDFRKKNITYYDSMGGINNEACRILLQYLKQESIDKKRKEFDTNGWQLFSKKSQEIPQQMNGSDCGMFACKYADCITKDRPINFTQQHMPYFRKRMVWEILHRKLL
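System: Recombinant human SENP1 catalytic domain, His6-tagged | Incubation: Enzyme reaction for 50 min at room temperature, dark | Medium: Tris pH 8 with BME, BSA, NP40 and catalase | Also added: 25 nM SUMO1 FRET substrate | Compound: 10 µM single point, 0.5% DMSO | Measured by: FRET fluorescence in CFP and YFP emission channels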
SENP8 confirm: human SENP8 inhibition, confirmed. 40% of 6,200 active. shares compounds with SENP7 inh. inhibition, % at 12.5 µM. Recombinant SENP8, Z-RLRGG-aminoluciferin luminescence, 60 min;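 active = mean inhibition across replicates above about 50%, limit read from the data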
SENP6 confirm: human SENP6 inhibition, confirmed; recombinant SENP6, Z-RLRGG-aminoluciferin luminescence; AID 488915; inhibition, % at 12.5 µM; shares compounds with SENP7 inh; 58% of 6,200 active
SENP7 conf: human SENP7 inhibition, confirmed; shares compounds with SENP7 inh; recombinant SENP7, Z-RLRGG-aminoluciferin luminescence, 40 min; inhibition, % at 12.5 µM; 69% of 6,200 active; AID 488917
Casp3 select: inhibits human caspase-3 in SENP selectivity test; shares compounds with SENP7 inh; purified caspase-3, Z-DEVD-aminoluciferin luminescence, 60 min; inhibition, % at 12.5 µM; 60% of 6,200 active;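 active = mean inhibition above about 50%, limit read from the data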;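 also: plate controls were enzyme with DMSO for no effect and wells without caspase-3 for full effect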
Luc interf: luminescence interference (SENP counter-screen); shares compounds with SENP7 inh; Pre-incubated SENP8/Z-RLRGG-aminoluciferin, luciferase luminescence interference; inhibition, % at 12.5 µM; 39% of 6,200 active;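 active = mean inhibition above about 50% when retested at one dose, limit read from the data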;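 also: plate controls were DMSO wells with completed reaction for no effect and substrate without enzyme for full effect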
Apaf-1 inh conf2: Apaf-1 inhibition, single-dose confirmed | shares compounds with Apaf-1 inh | reconstituted apoptosome, caspase-3 DEVD-Rh110 fluorescence | inhibition, % at 20 µM | 25% of 1,800 active;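 active = mean inhibition of at least 40% at 20 µM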;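 also: plate controls were DMSO wells for no effect and DEVD-CHO caspase inhibitor control wells for full effect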
Rh110 interf inh: counter-screen for Apaf-1 inhibitors: fluorescence interference. shares compounds with Apaf-1 inh. Rh110 fluorescence interference, quenched caspase reaction. activation (fluorescence interference), % at 20 µM. 1,800 tested, under 10 active;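 active = signal rise of 40% or more at 20 µM, treated as a fluorescence artifact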
Apaf1 inh interf: Apaf-1 inhibitor counter-screen fluorescence artifact. 460 tested, under 10 active. shares compounds with Apaf-1 inh. IC50, µM. fluorescence interference counterscreen, Apaf-1 assay format. AID 588538; call rule not given here
Active calls of the source: *; i = inactive; . = not tested or not shown. In the library only some 2.9% were active in any assay of this set; here they are far more common.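 The calls were made as follows, unless noted: active = mean inhibition above about 50% in the one-dose retest (limit read from the data); inactive = the rest.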

SMILES	Apaf-1 inh	SENP8 block-1	SENP7 inh	SENP8 block-2	SENP6 inh	SENP1 FRET inh	SENP8 confirm	SENP6 confirm	SENP7 conf	Casp3 select	Luc interf	Apaf-1 inh conf2	Rh110 interf inh	others
CN(C)c1ccc(-c2ccnc3c2CC(C)(C(=O)Nc2cccc(Oc4ccccc4)c2)O3)cc1 (stereo unspecified)	.	.	.	i	.	-3	.	.	.	.	.	.	.
C=CCn1c(N)c(C(=O)NCC2CCCO2)c2nc3ccccc3nc21 (stereo unspecified)	78*	90*	23	-274	91*	-22	10	21	15	5	5	11	-187
CC(C)=CCC1=C(OCC(=O)O)C(=O)c2ccccc2C1=O	95*	76*	36	72*	-17	5	80*	87*	65*	10	9	88*	-8	Apaf1 inh interf=>100
COc1ccccc1-n1c(SCC(=O)NC2CCS(=O)(=O)C2)nc2cc([N+](=O)[O-])ccc21 (stereo unspecified)	2	3	9	20	-6	2	.	.	.	.	.	.	.
CCc1ccc(NC2=CC(=O)C(=O)c3ccccc32)cc1	92*	70*	55*	i	26	-2	9	23	12	4	5	86*	6	Apaf1 inh interf=>100
Cc1ccc(C(=O)N/N=C/c2ccc(-c3ccccc3[N+](=O)[O-])o2)cn1	75*	36	30	2	65*	-12	-24	-8	-8	-5	-8	30	5
O=C(Nc1ccncc1)c1ccccc1F	-2	-5	8	11	-10	3	.	.	.	.	.	.	.
CN(C)c1ccc(/C=N/NC(=O)c2ccn(C)n2)cc1	-8	-16	-5	-420	-4	-6	.	.	.	.	.	.	.
CC(C)NC(=O)C1(C)CCCN1C(=O)c1ccccc1Br (stereo unspecified)	.	.	.	2	.	1	.	.	.	.	.	.	.
Nc1ccc(N(CCO)CCO)cc1	84*	29	21	65*	57*	21	20	22	15	6	4	46*	3	Apaf1 inh interf=>100
O=C1/C(=C\c2ccc(-c3ccccc3[N+](=O)[O-])o2)C(c2ccccc2)=NN1c1ccccc1	44*	4	11	36	58*	2	-18	-7	-7	-10	-6	23	-9
COc1cccc(CNc2ccc3[nH]c(=O)[nH]c3c2)c1OCc1ccccc1F	6	7	-5	-149	16	2	.	.	.	.	.	.	.
O=C(CC1Nc2cccc3cccc(c23)NC1=O)Nc1ccc(F)cc1 (stereo unspecified)	96*	60*	43	-68	87*	-24	-13	-6	-10	2	-1	20	7
N#Cc1c(/N=C/c2ccc(Br)s2)sc2c1CCC2	.	.	.	17	.	-17	.	.	.	.	.	.	.
COc1ccc(-c2oc3ncnc(NCCN4CCOCC4)c3c2-c2ccc(OC)cc2)cc1	42*	1	-3	-320	-9	0	.	.	.	.	.	25	15
CCCCNC(=S)NCC(c1ccccc1)c1c[nH]c2ccccc12 (stereo unspecified)	13	3	2	7	-19	-1	.	.	.	.	.	.	.
CCc1cc[n+](C2=C([O-])c3ccccc3C(=O)/C2=N\S(=O)(=O)c2cccs2)cc1	68*	53*	47	90*	84*	9	36	80*	49	22	3	64*	2	Apaf1 inh interf=>100
Cc1cccc(NC(=O)CNC(=O)CN2C(=O)NC(C)(CCC(C)C)C2=O)c1C (stereo unspecified)	.	.	.	11	.	2	.	.	.	.	.	.	.
NC1=Nc2cccc3cccc1c23	67*	11	2	-351	66*	-34	1	23	9	3	2	11	8
CCN(CC)C(=O)c1[nH]cnc1C(=O)N[C@H](C)c1ccccc1	9	-5	13	-3	-5	4	.	.	.	.	.	.	.
COc1ccccc1CC(=O)N(Cc1ccccc1)c1cccc(C)c1	23	-6	-9	2	-8	-3	.	.	.	.	.	.	.
CCCNC(=O)C1(C)CCN(C(=O)c2ccc(F)c(Cl)c2)C1 (stereo unspecified)	.	.	.	4	.	-1	.	.	.	.	.	.	.
O=C(CN(Cc1ccco1)C(=O)c1cccc(F)c1)Nc1ccccc1C(F)(F)F	.	.	.	8	.	0	.	.	.	.	.	.	.
Oc1cccc(C=Nc2cccc3ccccc23)c1O	74*	36	17	-314	54*	-44	17	22	9	40	-6	11	4
COc1ccc2c(c1)Cc1sc(NC(=O)c3ccco3)nc1-2	85*	88*	95*	-14	92*	-4	27	46	87*	64*	78*	56*	5	Apaf1 inh interf=>100
C/C(=N\NC(=O)c1cc2ccccc2cc1O)c1cc2ccccc2o1	18	-9	-9	-132	10	29	.	.	.	.	.	.	.
COc1ccc(NC(=O)CC2Nc3cccc4cccc(c34)NC2=O)cc1 (stereo unspecified)	94*	59*	67*	-64	93*	-23	3	4	12	8	2	11	1
COc1ccc(OC)c(N=Nc2c(O)c3ccccc3[nH]c2=O)c1	.	.	.	21	.	29	.	.	.	.	.	.	.
CCCN(CC(=O)Nc1ccccc1C)C(=O)C1CC(=O)N(c2cccc(C)c2C)C1 (stereo unspecified)	-4	1	-2	16	2	-1	.	.	.	.	.	.	.
